The EternaBench riboswitch data

System: MS2 coat protein
Assay: apparent Kd, MS2 coat protein; higher = weaker binding; RNA-MaP array
Summary of the method: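 Sequenced DNA templates on an Illumina sequencing chip were transcribed into the designed RNAs. These were incubated at room temperature in Tris-HCl pH 7.5 buffer containing KCl, MgCl2, BSA, DTT, tRNA and Tween20 with fluorescently labeled MS2 coat protein at 1.5 nM to 3 μM, with or without input ligand. Apparent Kd is the median of binding-curve fits per cluster, and designs with fewer than 10 clusters measured were excluded.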

[1] = designed as: ON switch for flavin mononucleotide, no ligand
[2] = ligand present: flavin mononucleotide, designed as: ON switch for flavin mononucleotide
[3] = designed as: OFF switch for flavin mononucleotide, no ligand
[4] = ligand present: flavin mononucleotide, designed as: OFF switch for flavin mononucleotide
[5] = designed as: OFF switch for theophylline, no ligand
[6] = ligand present: theophylline, designed as: OFF switch for theophylline
[7] = designed as: OFF switch for tryptophan, no ligand
[8] = ligand present: tryptophan, designed as: OFF switch for tryptophan

| Sequence | apparent Kd [1] | apparent Kd [2] | apparent Kd [3] | apparent Kd [4] | further results |
| --- | --- | --- | --- | --- | --- |
| AAUUUUUACUCAGGAUAUUGGGAGAGCACGGGUUGUUCUCCCCACAUGAGGAUCACCCAUGUGAUCAAGAAGGGAGACGCAAAG | 0.0259 µM | 0.0168 µM | – | – | – |
| ACAAAGACAGGAUAUACAAAUUACAACUAAUCAAGGAAAAGACAUGAGGAUCACCCAUGUAGAAGGGUCAAUAA | – | – | 0.0269 µM | 0.0205 µM | – |
| ACAAUCACAUGAGGAUCACCCAUGUUAGACAGGGUCAAUGUGAAGGAUAUGAACAAUGAAAAUACUCAGAAGGUCAUAUUGAAA | 0.192 µM | 0.0274 µM | – | – | – |
| ACAAUGUGAGGAUAUCGUAAGCAUGACUAUGGCGCUAACACCGAGAAGGCACAUGAGGAUCACCCAUGUCCUGA | – | – | 0.00684 µM | 0.0107 µM | – |
| ACAGGUAGAGGAUAUCGUGAAAGUCACAUGAGGAUCACCCAUGUGGUAAGCAUGUACGCCCGAGAAGGCUAACCGC | – | – | 0.00757 µM | 0.0124 µM | – |
| ACAUGAGGAUCACCCAUGUUUGACUGGGCUUGCUCUCGCCGUAGAAGGUUUCAUUAAGUAGAGGAAAAGGAUAUACACUGGGCC | – | – | 0.0122 µM | 0.0107 µM | – |
| ACCACAGAGUAGAAGGUCCGACACGGCUCGUCGGAAGGAUAUACAUAUUGUUAGAGAUGGGAACAUGAGGAUCACCCAUGUGUC | 0.0162 µM | 0.0099 µM | – | – | – |
| ACCCAUUUGUUAGGAUAUGACUCGAGACAGGUACAUGAGGAUCACCCAUGUUGUACAGGACCGUCUCAGAAGGAACGAACGUAU | – | – | 0.00964 µM | 0.00875 µM | – |
| ACCCGACAAGUGAGGAUAUUGAUAAGAGGAGCUUACAAGAAGGCACAUGAGGAUCACCCAUGUAUUAAGUGAAG | – | – | 0.00797 µM | 0.0098 µM | – |
| ACCUAAGCCACAGAUACCAGAGUAAUAGGCCAAUUUCAAAACAUGAGGAUCACCCAUGUACUCCCUUGGCAGCUGCGAAUCGAAA | – | – | – | – | apparent Kd [5]: 0.0109 µM; apparent Kd [6]: 0.0152 µM |
| ACGCGCUGGGCGGCCGCCACUCACCUGCCGUGGACAUUUCGAGGUCACAUGAGGAUCACCCAUGUGAGGACCGGGCCCUGUAGGC | – | – | – | – | apparent Kd [7]: 0.0132 µM; apparent Kd [8]: 0.0212 µM |
| ACUACGCUAGGAUAUACGAGGAGUGCAUGGAAGCGUUUGACACAUGAGGAUCACCCAUGUAGAAGGAGCUGCAA | – | – | 0.00775 µM | 0.0161 µM | – |
| ACUCUAAGAUGAGGAUAUCACAUCUUAUCGCCACGGUGGCUUCACAUGAGGAUCACCCAUGUAUGUGAGAAGGCAUUUCCGGAC | – | – | 0.0241 µM | 0.0207 µM | – |
| ACUGACUUUACGGCCGCCACUCAUUGGCACGUGUCAUGUCAACAUGAGGAUCACCCAUGUAUGAUGAGGACCGGGUAAGGGCUGC | – | – | – | – | apparent Kd [7]: 0.0109 µM; apparent Kd [8]: 0.0127 µM |
| AGAAUAUGAAUAGGAUAUCUGCGUAAUGAUAAAAGAGAAGGAAUUAGAAGUAUUACAUGAGGAUCACCCAUGUUUGAUAAGAAA | 0.00961 µM | 0.00877 µM | – | – | – |
| AGACAUGAGGAUCACCCAUGUGAAGUGGAUACCAGCCGCAGCGAUGGCCCUUGGCAGCCAGCUUUGUGUCGAUACAUCCGCACUU | – | – | – | – | apparent Kd [5]: 0.0159 µM; apparent Kd [6]: 0.0258 µM |
| AGAUCCUUGGUCAGGAUAUCCAAUAAAGCCGUUUGGGAGAAGGGACAUGAGGAUCACCCAUGUAAAUUGACCAC | – | – | 0.0122 µM | 0.0323 µM | – |
| AGCGAAUAAGGAUAUACGUGAAAAGCACUUAGAGUUGGAUCACAUGAGGAUCACCCAUGUAGAAGGUAUGACGA | – | – | 0.0186 µM | 0.0157 µM | – |
| AUACUAAACAUGAGGAUCACCCAUGUGACGUCAGGUCAGUUGAGAAGGCUAGGGAUGCUAGAUGUAGAGGAUAUCAGCGACGGA | – | – | 0.0154 µM | 0.00976 µM | – |
| AUAGAAAAUGUAAGGAUAUAUCGAAACAAUAAACGAAAGAAGGAACAUGAGGAUCACCCAUGUAAAGUAAUAAA | – | – | 0.0103 µM | 0.00925 µM | – |
| AUCGACAAAGGAUAUGAUGCGAAUGACAUGAGGAUCACCCAUGUGGAGCCAAGUGUCCCGUCAGAAGGUUGUACGU | – | – | 0.152 µM | 0.313 µM | – |

| Sequence | apparent Kd [1] | apparent Kd [2] | apparent Kd [3] | apparent Kd [4] | further results |
| --- | --- | --- | --- | --- | --- |
| AUCUAGUGCCUCAAGGAUAUGCACAGAGAGACAUGAGGAUCACCCAUGUAACAAGCAUGCUCAACGCAGAAGGUGACACUUAAGAU | 0.0392 µM | 0.0127 µM | – | – | – |
| AUCUCUGACUAAGGAUAUGCGGCAAAGAGCCUCUCAGAAAACAUGAGGAUCACCCAUGUAUGGACGCAGAAGGUAGUAGCCCAC | 0.00906 µM | 0.0214 µM | – | – | – |
| AUGCCACUUAAGAAGGCGGCGUGAUGCUUAGCGUUGAGACAUGAGGAUCACCCAUGUGACGUACCCGAGGAUAUUAAUGGAAUC | 0.017 µM | 0.0117 µM | – | – | – |
| AUUACCCCAUGAGGAUAUCCAAUAAGGAGAGACAUGAGGAUCACCCAUGUCGACGGACGCAUACAGGAGAAGGCAUGGACUAGC | 0.0136 µM | 0.00754 µM | – | – | – |
| AUUGUGAACCUGAUCGUAUAAUGUAGCGAUACCAGUAUAAUACAUUACCCUUGGCAGCGCGACACAUGAGGAUCACCCAUGUAAG | – | – | – | – | apparent Kd [5]: 0.0265 µM; apparent Kd [6]: 0.0394 µM |
| AUUUAAAAGUUAGGAUAUCUCAUCAGCUCAAUAGAUGACAUGAGGAUCACCCAUGUGACCAAAGGAGAGAAGGAACUCAUAAUG | – | – | 0.0651 µM | 0.0314 µM | – |
| CAAAACAUGAGGAUCACCCAUGUAGAUACGUGAAAAUUAUGGGAGGAUAUACAAUAGGACUGUAUGAAGAAGGCCCGAAAGCCA | 0.02 µM | 0.0185 µM | – | – | – |
| CACGGAAAUCAGAAGGCGCCUACACACGCAUUGCGAGGAUAUGACCGGUCGGUCCACAUGAGGAUCACCCAUGUUAACUAACGC | 0.0163 µM | 0.0122 µM | – | – | – |
| CACGGCAUUGAGAAGGGAGUGACAUGGAACUGCUCAGGAUAUCAACACACAUUGUUAAAGAAAACAUGAGGAUCACCCAUGUUC | 0.0112 µM | 0.00928 µM | – | – | – |
| CACUUCAUAAUAGGAUAUCAUGGAUGACAUGAGGAUCACCCAUGUCCGCACUCUUCAACUACACGUGAGAAGGAUUCGCGGGUC | 0.194 µM | 0.13 µM | – | – | – |
| CAGAACAACGAAGGAUAUGCGAAACAUGAGGAUCACCCAUGUGUGGUUUUACUCAAACACCUGUCGCAGAAGGUCGCGUAACGA | – | – | 0.0379 µM | 0.0311 µM | – |
| CAGUGAGAGUCGGCCGCCACUUAACGCAAGUAGCGCAACCCAAAACAUGAGGAUCACCCAUGUCGAAGGACCGGGACAAUGAGCG | – | – | – | – | apparent Kd (designed as: ON switch for tryptophan, no ligand): 0.0129 µM; apparent Kd (ligand present: tryptophan, designed as: ON switch for tryptophan): 0.0122 µM |
| CAGUUACAUGAGGAUCACCCAUGUUUUUAACGCAGAGGAUAUCCGGUGGUUAAUGGCUCAGGAGAAGGCUGUGGUC | 0.0163 µM | 0.00937 µM | – | – | – |
| CAUCAAAAGCUAGGAUAUACCUAGAGUACCGGAACAUGAGGAUCACCCAUGUUAGAGUGAUGCUGGUAGAAGGAGCUGGUAAAG | 0.0319 µM | 0.0158 µM | – | – | – |
| CAUUCACUAACUCCACAUGAGGAUCACCCAUGUUGAGGUCCGAGAAGGUGCACUACGUGGGAGCGCAAGGAUAUCGCCUAGUAA | 0.00984 µM | 0.00764 µM | – | – | – |
| CCACGCUCAGUUAGGAUAUGAUCCAUUACCAGUGAUCAGAAGGAACAUGAGGAUCACCCAUGUACAGUACGAGA | – | – | 0.00962 µM | 0.0142 µM | – |
| CCCAUACAUGAGGAUCACCCAUGUGUUGAUACCAGCAUAUGUAGAUGCCCUUGGCAGCAAGCUUGGGUCACUGGAAAACAUCUAA | – | – | – | – | apparent Kd (designed as: ON switch for theophylline, no ligand): 0.0259 µM; apparent Kd (ligand present: theophylline, designed as: ON switch for theophylline): 0.0565 µM |
| CCGCGCACUGGAGGAUAUAAUCGAACAUGAGGAUCACCCAUGUUAGACGUGGUACGAGCGUUCCAUUAGAAGGCCACUCUGCGU | – | – | 0.0271 µM | 0.0528 µM | – |
| CCGCGUGCGGAAGGAUAUAUCCUAUGUUAGGAAAAUAACACAUGAGGAUCACCCAUGUCGAAGAGAUAGAAGGUCCGACAUACA | 0.0295 µM | 0.014 µM | – | – | – |
| CCUUAUUCAUAGAAGGAGUUCAUCCUACGUGGACUAGGAUAUAUAUUCGACAUGAGGAUCACCCAUGUAUCUGAGAUCGUGGUA | – | – | 0.0293 µM | 0.0262 µM | – |
